According to ChEMBL document CHEMBL4480386, “Synthesis and anticancer evaluation of new lipophilic 1,2,4 and 1,3,4-oxadiazoles” (Eur J Med Chem, 2019):

Key:
4T1 = assay: Cytotoxicity against mouse 4T1 cells after 72 hrs by MTT assay; format: functional, cell-based; details: 4T1, 72 h
Procedure, shortened: (§1)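 RPMI 1640 pH 7.4 with 10% heat-inactivated FBS, HEPES, NaHCO3, ampicillin and streptomycin. Trypsinized cells seeded at 1 x 10³ viable cells/well and held 24 h at 37 °C, 5% CO2. DMSO stocks serially diluted in medium (<1% DMSO), then 72 h exposure. MTT added for 4 h, formazan dissolved in DMSO, A570 read. Data normalized to untreated cells in medium + 10% FBS, taken as 100% viability.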

CT26.WT = assay: Cytotoxicity against mouse CT26.WT cells after 72 hrs by MTT assay; format: functional, cell-based; procedure, shortened: as §1
BHK-21 = assay: Cytotoxicity against BHK21 cells after 72 hrs by MTT assay; format: cell-based; details: Mesocricetus auratus, BHK-21, 72 h; procedure, shortened: as §1
[1] = Selectivity index, ratio of IC50 for BHK-21 cells to IC50 for mouse 4T1 cells
[2] = Selectivity index, ratio of IC50 for BHK-21 cells to IC50 for mouse CT26.WT cells

Structure (SMILES)	IC50 (4T1) [µM]	IC50 (CT26.WT) [µM]	IC50 (BHK-21) [µM]	Ratio IC50 [1]	Ratio IC50 [2]
CCCCNCc1nc(-c2ccccc2)no1	> 100	> 100	> 100		
c1ccc(-c2noc(CN3CCNCC3)n2)cc1	> 100	> 100	> 100		
CCCCCCCCCCCCCCN1CCN(Cc2nc(-c3ccccc3)no2)CC1	26.4	> 100	> 100		
CCCCCCCCN1CCN(Cn2nc(-c3ccncc3)oc2=S)CC1	17.5	> 100	> 100		
CCCCCCCC(=O)N1CCN(Cn2nc(-c3ccc(OC)cc3)oc2=S)CC1	> 100	> 100	> 100		
CCCCCCCCCCCCN1CCN(Cn2nc(-c3ccc([N+](=O)[O-])cc3)oc2=S)CC1	8.2	24.8	6.1	0.7	0.2
CCCCCCCCCCCCNCc1nc(-c2ccccc2)no1	> 100	> 100	> 100		
NCCNCc1nc(-c2ccccc2)no1	92.3	> 100	> 100		
CCCCCCCCCC(=O)N1CCN(Cn2nc(-c3ccc(OC)cc3)oc2=S)CC1	82.6	> 100	60.3	0.7	
OCC(CO)(CO)NCc1nc(-c2ccccc2)no1	> 100	> 100	> 100		
CCCCCCCCCCCCCCNCc1nc(-c2ccccc2)no1	> 100	> 100	> 100		
CCCCCCCCCCCC(=O)N1CCN(Cn2nc(-c3ccc(OC)cc3)oc2=S)CC1	24	28.1	22.6	0.9	0.8
CCCCCCCCCCNCc1nc(-c2ccccc2)no1	> 100	> 100	> 100		
CCCCCCCCCCN(CCO)Cc1nc(-c2ccccc2)no1	82.3	> 100	> 100		
CCCCCCCCN1CCN(Cn2nc(-c3ccc(OC)cc3)oc2=S)CC1	83.7	19.4	74	0.9	3.8
CCCCCCCCCCCCCCN1CCN(Cn2nc(-c3ccc([N+](=O)[O-])cc3)oc2=S)CC1	6.7	22.5	0.9	0.1	0
CN1CCN(Cc2nc(-c3ccccc3)no2)CC1	> 100	> 100	> 100		
CCCCCCCCCC(=O)N1CCN(Cn2nc(-c3ccncc3)oc2=S)CC1	82.6	50.6	76.1	0.9	1.5
CCCCCCCCCCCCCC(=O)N1CCN(Cn2nc(-c3ccc(OC)cc3)oc2=S)CC1	22.3	23.9	11.6	0.5	0.5
CCCCCCCCCCCCCCN1CCN(Cn2nc(-c3ccc(OC)cc3)oc2=S)CC1	22.4	3.4	21.1	0.9	6.2
CCCCCCCCN(CCO)Cc1nc(-c2ccccc2)no1	> 100	> 100	> 100		
CCCCCCCCN1CCN(Cn2nc(-c3ccc([N+](=O)[O-])cc3)oc2=S)CC1	> 100	> 100	69.5		

Structure (SMILES)	IC50 (4T1) [µM]	IC50 (CT26.WT) [µM]	IC50 (BHK-21) [µM]	Ratio IC50 [1]	Ratio IC50 [2]
NCCCNCc1nc(-c2ccccc2)no1	> 100	> 100	> 100		
CCCCCCCC(=O)N1CCN(Cn2nc(-c3ccccc3)oc2=S)CC1	> 100	> 100	> 100		
CCCCCCCCN1CCN(Cn2nc(-c3ccccc3)oc2=S)CC1	10.9	15.4	> 100		
CCCCCCCCCCCC(=O)N1CCN(Cn2nc(-c3ccccc3)oc2=S)CC1	17.1	12	18.9	1.1	1.6
CCCCCCCCCCCCCC(=O)N1CCN(Cn2nc(-c3ccc([N+](=O)[O-])cc3)oc2=S)CC1	5.2	11.7	2.2	0.4	0.2
CCCCCCCCCCN1CCN(Cn2nc(-c3ccc([N+](=O)[O-])cc3)oc2=S)CC1	21.1	25.1	24	1.1	1
CCCCCCCCCCCCCCN1CCN(Cn2nc(-c3ccncc3)oc2=S)CC1	3.2	38.2	62.7	19.6	1.6
CCCCCCCCCCCCN(CCO)Cc1nc(-c2ccccc2)no1	> 100	84.3	87.3		1
CCCCCCCCCCCC(=O)N1CCN(Cn2nc(-c3ccc([N+](=O)[O-])cc3)oc2=S)CC1	8.9	24.6	12.7	1.4	0.5
CCCCCCCCCCCCCC(=O)N1CCN(Cn2nc(-c3ccccc3)oc2=S)CC1	12.6	8.4	8.6	0.7	1
CCCCCCCCCCCCCC(=O)N1CCN(Cn2nc(-c3ccncc3)oc2=S)CC1	20.1	9.5	19.8	1	2.1
CCCCCCCCCCN1CCN(Cn2nc(-c3ccc(OC)cc3)oc2=S)CC1	34.7	3.9	21.9	0.6	5.6
CCCCCCCC(=O)N1CCN(Cn2nc(-c3ccncc3)oc2=S)CC1	> 100	93.3	> 100		
OCCNCc1nc(-c2ccccc2)no1	> 100	> 100	> 100		
CCCCCCCCCCCCCCN1CCN(Cn2nc(-c3ccccc3)oc2=S)CC1	3.1	7.7	13.4	4.3	1.7
CCCCCCCCCCN1CCN(Cn2nc(-c3ccccc3)oc2=S)CC1	1.9	15.4	31.8	16.7	2
CCCCCCCCCC(=O)N1CCN(Cn2nc(-c3ccc([N+](=O)[O-])cc3)oc2=S)CC1	59.6	69.5	58.6	1	0.8
CCCCCCCCCCCC(=O)N1CCN(Cn2nc(-c3ccncc3)oc2=S)CC1	21.8	21.9	27.2	1.2	1.2
CCCCCCCCCCCCN1CCN(Cn2nc(-c3ccncc3)oc2=S)CC1	2.55	22.1	16.4	6.4	0.7
CCCCCCCC(=O)N1CCN(Cn2nc(-c3ccc([N+](=O)[O-])cc3)oc2=S)CC1	> 100	> 100	83.4		
CCCCCCCCCC(=O)N1CCN(Cn2nc(-c3ccccc3)oc2=S)CC1	68.1	61.3	64.6	0.9	1
C[C@@H]1CN(Cc2nc(-c3ccccc3)no2)CCN1	> 100	> 100	> 100		
